Laboratory results as given in ChEMBL document CHEMBL1127048, “A potent new class of kappa-receptor agonist: 4-substituted 1-(arylacetyl)-2-[(dialkylamino)methyl]piperazines” (J Med Chem, 1993).

Legend:
Mus musculus [1] = assay: In vivo antinociceptive activity was determined using mouse acetylcholine induced abdominal constriction test following subcutaneous administration; range (0.002-0.007); assay type: functional; details: Abdomen, sc
In short: (§1)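 Mice given compound by subcutaneous injection, then challenged with acetylcholine to induce abdominal constrictions. Antinociceptive ED50 determined in mg/kg sc, with a bracketed range reported alongside.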

Mus musculus [2] = assay: In vivo antinociceptive activity was determined using mouse acetylcholine induced abdominal constriction test following subcutaneous administration; range (0.01-0.02); assay type: functional; details: Abdomen, sc; in short: as §1
Mus musculus [3] = assay: In vivo antinociceptive activity was determined using mouse acetylcholine induced abdominal constriction test following subcutaneous administration; range (0.12-0.48); assay type: functional; details: Abdomen, sc; in short: as §1
Mus musculus [4] = assay: In vivo antinociceptive activity was determined using mouse acetylcholine induced abdominal constriction test following subcutaneous administration; range (0.000033-0.000241); assay type: functional; details: Abdomen, sc; in short: as §1
Mus musculus [5] = assay: In vivo antinociceptive activity was determined using mouse acetylcholine induced abdominal constriction test following subcutaneous administration; assay type: functional; details: Abdomen, sc; in short: as §1
Mus musculus [6] = assay: In vivo antinociceptive activity was determined using mouse acetylcholine induced abdominal constriction test following subcutaneous administration; range (0.015-0.037); assay type: functional; details: Abdomen, sc; in short: as §1
Mus musculus [7] = assay: In vivo antinociceptive activity was determined using mouse acetylcholine induced abdominal constriction test following subcutaneous administration; range (0.059-0.173); assay type: functional; details: Abdomen, sc; in short: as §1
Mus musculus [8] = assay: In vivo antinociceptive activity was determined using mouse acetylcholine induced abdominal constriction test following subcutaneous administration; range (0.012-0.032); assay type: functional; details: Abdomen, sc; in short: as §1
Mus musculus [9] = assay: In vivo antinociceptive activity was determined using mouse acetylcholine induced abdominal constriction test following subcutaneous administration; range (0.20-1.09); assay type: functional; details: Abdomen, sc; in short: as §1
Mus musculus [10] = assay: In vivo antinociceptive activity was determined using mouse acetylcholine induced abdominal constriction test following subcutaneous administration; range (0.03-0.08); assay type: functional; details: Abdomen, sc; in short: as §1
Mus musculus [11] = assay: In vivo antinociceptive activity was determined using mouse acetylcholine induced abdominal constriction test following subcutaneous administration; range (0.024-0.066); assay type: functional; details: Abdomen, sc; in short: as §1
Rattus norvegicus [12] = assay: In vivo antinociceptive activity was determined using rat paw pressure test following subcutaneous administration; range (0.00058-0.0014); assay type: functional; details: sc
Mus musculus [13] = assay: In vivo antinociceptive activity was determined using mouse acetylcholine induced abdominal constriction test following subcutaneous administration; range (0.00027-0.00086); assay type: functional; details: Abdomen, sc; in short: as §1
Mus musculus [14] = assay: In vivo antinociceptive activity was determined using mouse acetylcholine induced abdominal constriction test following subcutaneous administration; range (0.00012-0.00045); assay type: functional; details: Abdomen, sc; in short: as §1
Mu-type opioid receptor = Mu-type opioid receptor (Rattus norvegicus, UniProt P33535); assay: In vitro inhibitory activity against mu specific tissue of rat vas deferens; assay type: functional, tissue-based
Sequence of Mu-type opioid receptor (P33535 whole entry): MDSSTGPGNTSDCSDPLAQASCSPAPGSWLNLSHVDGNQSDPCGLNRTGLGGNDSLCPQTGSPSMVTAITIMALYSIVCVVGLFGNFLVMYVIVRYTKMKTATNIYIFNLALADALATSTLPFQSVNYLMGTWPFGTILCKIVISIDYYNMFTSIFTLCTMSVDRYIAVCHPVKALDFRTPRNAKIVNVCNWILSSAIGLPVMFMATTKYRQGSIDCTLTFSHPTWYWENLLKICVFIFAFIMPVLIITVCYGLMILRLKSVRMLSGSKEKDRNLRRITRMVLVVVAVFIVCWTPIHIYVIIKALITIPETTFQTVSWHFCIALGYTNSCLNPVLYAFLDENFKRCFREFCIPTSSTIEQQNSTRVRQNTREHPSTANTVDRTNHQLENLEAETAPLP

Mus musculus [15] = assay: In vivo antinociceptive activity was determined using mouse acetylcholine induced abdominal constriction test following oral administration; range (0.005-0.035); assay type: functional; details: Abdomen
[16] = target: Kappa-type opioid receptor (Homo sapiens) (UniProt P41145); details: Oryctolagus cuniculus; Vas deferens
Sequence of Kappa-type opioid receptor (Homo sapiens) (P41145 whole entry): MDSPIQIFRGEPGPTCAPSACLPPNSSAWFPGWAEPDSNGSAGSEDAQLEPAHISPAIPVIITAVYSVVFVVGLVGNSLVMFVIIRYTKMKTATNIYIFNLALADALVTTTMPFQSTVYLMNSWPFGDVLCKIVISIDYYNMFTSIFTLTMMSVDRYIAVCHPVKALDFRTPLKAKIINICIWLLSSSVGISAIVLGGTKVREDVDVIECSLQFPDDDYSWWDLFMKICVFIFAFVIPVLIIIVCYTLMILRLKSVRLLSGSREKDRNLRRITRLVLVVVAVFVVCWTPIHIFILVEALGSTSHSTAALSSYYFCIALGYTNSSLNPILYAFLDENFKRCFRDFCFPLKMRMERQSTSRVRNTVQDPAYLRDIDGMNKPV

Mus musculus [17] = assay: In vivo antinociceptive activity was determined using mouse acetylcholine induced abdominal constriction test following subcutaneous administration; range (0.04-0.15); assay type: functional; details: Abdomen, sc; in short: as §1
Rattus norvegicus [18] = species: Rattus norvegicus; assay: Agonistic/Antagonistic activity in rat vas deferens (RVD) at 10e-5 M; not active; assay type: functional
Mus musculus [19] = assay: In vivo antinociceptive activity was determined using mouse acetylcholine induced abdominal constriction test following subcutaneous administration; range (0.007-0.018); assay type: functional; details: Abdomen, sc; in short: as §1
[20] = In vitro agonist activity at kappa opioid receptor in rabbit vas deferens.
Mus musculus [21] = assay: In vivo antinociceptive activity was determined using mouse acetylcholine induced abdominal constriction test following subcutaneous administration; range (0.0003-0.002); assay type: functional; details: Abdomen, sc; in short: as §1

Compound: COC(=O)/C=C1/CCN(CC2CN(C(=O)OC)CCN2C(=O)Cc2ccc(Cl)c(Cl)c2)C1 (stereo not drawn)
- ED50 (Mus musculus [1]): 4 µg/kg

Compound: COC(=O)N1CCN(C(=O)Cc2ccc(Cl)c(Cl)c2)C(CN(C)C)C1 (stereo not drawn)
- ED50 (Mus musculus [2]): 16 µg/kg

Compound: O=CN1CCN(C(=O)Cc2ccc(Cl)c(Cl)c2)C(CN2CCCC2)C1 (stereo not drawn)
- ED50 (Mus musculus [3]): 230 µg/kg

Compound: COC(=O)N1CCN(C(=O)Cc2ccc(Cl)c(Cl)c2)C(CN2CC=CCC2)C1 (stereo not drawn)
- ED50 (Mus musculus [4]): 0.096 µg/kg

Compound: CCCOC(=O)N1CCN(C(=O)Cc2ccc(Cl)c(Cl)c2)C(CN2CCCC2)C1 (stereo not drawn)
- ED50 (Mus musculus [5]): 680 µg/kg

Compound: COC(=O)N1CCN(C(=O)Cc2ccc(Cl)c(Cl)c2)C(CN2CCC(=O)C2)C1 (stereo not drawn)
- ED50 (Mus musculus [6]): 23 µg/kg

Compound: COC(=O)/C=C1\CCN(CC2CN(C(=O)OC)CCN2C(=O)Cc2ccc(Cl)c(Cl)c2)C1 (stereo not drawn)
- ED50 (Mus musculus [7]): 100 µg/kg

Compound: C=CC(=O)N1CCN(C(=O)Cc2ccc(Cl)c(Cl)c2)C(CN2CCCC2)C1 (stereo not drawn)
- ED50 (Mus musculus [8]): 20 µg/kg

Compound: CCCC(=O)N1CCN(C(=O)Cc2ccc(Cl)c(Cl)c2)C(CN2CCCC2)C1 (stereo not drawn)
- ED50 (Mus musculus [9]): 410 µg/kg

Compound: CCC(=O)N1CCN(C(=O)Cc2ccc(Cl)c(Cl)c2)C(CN2CCCC2)C1 (stereo not drawn)
- ED50 (Mus musculus [10]): 50 µg/kg

Compound: COC(=O)N1CCN(C(=O)Cc2ccc(Cl)c(Cl)c2)C(CN2CCC(O)C2)C1 (stereo not drawn)
- ED50 (Mus musculus [11]): 44 µg/kg

Compound: COC(=O)N1CCN(C(=O)Cc2ccc(Cl)c(Cl)c2)C(CN2CCCC2)C1 (stereo not drawn)
- ED50 (Rattus norvegicus [12]): 0.93 µg/kg
- ED50 (Mus musculus [13]): 0.52 µg/kg
- ED50 (Mus musculus [14]): 0.25 µg/kg
- IC50 (Mu-type opioid receptor): > 10000 nM
- ED50 (Mus musculus [15]): 12 µg/kg
- pKB [16]: 7.7

Compound: CN1CC[C@]23c4c5ccc(O)c4O[C@H]2[C@@H](O)C=C[C@H]3[C@H]1C5 [MORPHINE]
- ED50 (Mus musculus [5]): 470 µg/kg

Compound: CC(=O)N1CCN(C(=O)Cc2ccc(Cl)c(Cl)c2)C(CN2CCCC2)C1 (stereo not drawn)
- ED50 (Mus musculus [17]): 80 µg/kg
- IC50 (Rattus norvegicus [18]): Not Active

Compound: CCOC(=O)N1CCN(C(=O)Cc2ccc(Cl)c(Cl)c2)C(CN2CCCC2)C1 (stereo not drawn)
- ED50 (Mus musculus [19]): 10 µg/kg

Compound: O=C(Cc1ccc(Cl)c(Cl)c1)N1CCC2(CC1CN1CCCC1)OCCO2 (stereo not drawn)
- IC50 [20]: 0.1 nM
- ED50 (Mus musculus [21]): 1 µg/kg
